System: MS2 coat protein
Experiment: apparent Kd, MS2 coat protein; higher = weaker binding; RNA-MaP array; FMN 200 µM where present
Outline: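 The apparent Kd comes from binding curves fitted cluster by cluster, filtered, and summarised as a median. Those curves followed SNAP-549-labelled MS2 coat protein from 0.7 or 1.5 nM, doubling to 3 µM, on Illumina sequencing-chip clusters where stalled E. coli RNA polymerase had transcribed the designs, without and then with constant ligand. The buffer was 100 mM Tris-HCl pH 7.5, 80 mM KCl, 4 mM MgCl2, BSA, DTT, yeast tRNA and Tween-20, and green signal was normalised to red-channel RNA signal and control-cluster median Fmax.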

[1] = designed as: OFF switch for flavin mononucleotide, no ligand
[2] = ligand present: flavin mononucleotide, designed as: OFF switch for flavin mononucleotide
[3] = designed as: ON switch for flavin mononucleotide, no ligand
[4] = ligand present: flavin mononucleotide, designed as: ON switch for flavin mononucleotide

Sequence | apparent Kd [1] | apparent Kd [2] | apparent Kd [3] | apparent Kd [4]
CUGCUGGAGCUUUGCUUUAGUCGUACAUGAGGAUCACCCAUGUAGGAUAUGGUAGGCUAUGCUUACUAGAAGGAUAGAGUGGUC | 62.3 nM | 32.2 nM | – | –
CUCAGACAUGAGGAUCACCCAUGUGAGGAUAUGAUGCGAUCGUCGAAAGACGAUAGCAUCAGAAGGCACAAAUG | 78.4 nM | 305 nM | – | –
AUAAAAGUAGGAUAUUGACUGAUCGACAUGAGGAUCACCCAUGUGGUGCUGUGCGGUAUUCAAGAAGGGCUAAAAU | 21.8 nM | 32.2 nM | – | –
UUGGACGUCGUAGGAUAUGUAGGAUAUUCCUACAUGAGGAUCACCCAUGUUGACAUGGAAGAAGAACAGAAGGACGAUGUCCAU | – | – | 212 nM | 6.04 nM
UUAUUUUUAUGAUUGAGGAUAGGGCAGGAUAUACAUGAGGAUCACCCAUGUAAAGCAAUAAGGAGGUAGAAGGGCCAACCUCAU | 24.3 nM | 20.1 nM | – | –
GUGGUCAGACAUGAGGAUCACCCAUGUGGAAUAAAUAAGGGACAGGAUAUUUAAUAUAGGAUAUAGAAGAAGGGUUGGUUGGUG | – | – | 106 nM | 138 nM
AGUUCCUCCGCAGGAUAUGUGCUCUUUAUCACAUGAGGAUCACCCAUGUCAGCCUAAACGGCGAGACAGAAGGGUGGUGGUGCC | – | – | 172 nM | 177 nM
UCUUAUUGAGGAUAUACAUUAAUUUACAUGAGGAUCACCCAUGUUCUUCAAUGUAUAUAUGUAGAAGGCAGAAGAA | 18.5 nM | 42 nM | – | –
GUCGAGUGAGGAUAUGGUGAGUAGUGCCUGAGCGCUGCUCACCAGAAGGCACAUGAGGAUCACCCAUGUAUAAC | 23.7 nM | 41.7 nM | – | –
CGCUACUACCAGAAGGACAUGAGGAUCACCCAUGUAGGAUAUGGGUUACAAGUACCAGUGUAAAGAAACUACGCUACAGUAGCG | – | – | 57.8 nM | 8.73 nM
AAAACAUGAGGAUCACCCAUGUAAAGAUCGGUUAAUGAAAGUGAGGAUAUACAAAAUUUUAUAGAGUAGAAGGCACUGGGUACA | – | – | 28.7 nM | 30.1 nM
CUAUGGGCAGGAUAUGCAUAUCGGGAGUGGUCGCAAGCGUUACAUGAGGAUCACCCAUGUAGAAGGGCCGCGUC | 18.9 nM | 20.4 nM | – | –
AUAAAACAUGAGGAUCACCCAUGUAGACAUAUGGGAGGAUAUACUAGAUCGAAAGAUCUAGUAGAAGGCCUUUAUG | – | – | 44.2 nM | 20.8 nM
AAGCCCUGAGGAUAUCCCAACUCGCACAUGAGGAUCACCCAUGUCCUUCUCUGGGCUUCGGGAGAAGGCAGGUCUC | 90.3 nM | 305 nM | – | –
GCGUCAGAAUUAAUUGUGACAGGCAGAAGGCCAUAUCUUAUGUCAGACAUGAGGAUCACCCAUGUGGAGGAUAUGCAGUUACAC | 11.5 nM | 19.1 nM | – | –
UAGGGAGGAGGGAGGGAGACAUGAGGAUCACCCAUGUAAAGUCAGGAUAUUCUCAUAUUAUAUUAGGAGAAGGGAUACAUAUCU | 47.5 nM | 13.8 nM | – | –
UAGAAGUCAGGAUAUGCAUGGCGGGACUUGCGUCGUGGCGUGCAGAAGGGACAUGAGGAUCACCCAUGUAAAGA | 56.1 nM | 53.4 nM | – | –
AUCAGCUCGUGAGGAUAUACGUCACUGCGUCAGCAGUGUGGUAAGAUCACAUGAGGAUCACCCAUGUAGAAGGCACGAGCUGAU | 66.2 nM | 837 nM | – | –
UUAGGCUUCUAGAAGGCAGUCCAGCUGGAGGACUGAGGAUAUAGGCACCUAACAUGAGGAUCACCCAUGUUAGUGAUUCCUCAA | 38.7 nM | 73 nM | – | –
GGAGCUCCUGACAUGAGGAUCACCCAUGUUCACUUAUUAAAUCAGGAUAUCGUCGCGAAACGCGACGAGAAGGGAUAUGCUCCU | – | – | 7.55 nM | 7.05 nM

From the EternaBench riboswitch data
